Assay results from ChEMBL document CHEMBL1250448, “Inhibitor hijacking of Akt activation” (Nat Chem Biol, 2009).

Tests used:
[1] = biological target: Protein kinase C eta type (Homo sapiens) (UniProt P24723); experiment: Inhibition of PRKCH at 1 uM in presence of 10 uM ATP by Select Screen kinase assay relative to untreated control
[2] = biological target: cGMP-dependent protein kinase 2 (Homo sapiens) (UniProt Q13237); experiment: Inhibition of PRKG2 at 1 uM in presence of 10 uM ATP by Select Screen kinase assay relative to untreated control
[3] = test system: Proto-oncogene tyrosine-protein kinase receptor Ret (Homo sapiens), P07949 [V804L]; experiment: Inhibition of RET V804L mutant at 1 uM in presence of 10 uM ATP by Select Screen kinase assay relative to untreated control
How it was run: (§1)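 Commercial SelectScreen profiling panel of 220 purified kinases. Each kinase was tested at a single inhibitor concentration of 1 μM, and activity was expressed as percent inhibition.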

[4] = test system: Proto-oncogene tyrosine-protein kinase receptor Ret (Homo sapiens), P07949 [Y791F]; experiment: Inhibition of RET Y791F mutant at 1 uM in presence of 10 uM ATP by Select Screen kinase assay relative to untreated control
How it was run: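 Profiling panel of 220 purified kinases (SelectScreen), each compound tested at 1 μM. Read-out is percent inhibition of kinase activity.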

[5] = test system: Tyrosine-protein kinase ABL1 (Homo sapiens), P00519 [E255K]; experiment: Inhibition of ABL1 E255K mutant at 1 uM in presence of 10 uM ATP by Select Screen kinase assay relative to untreated control
How it was run: (§2)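 Single-point screen at 1 μM against a panel of 220 purified kinases, run by Invitrogen staff as a SelectScreen profiling service. Read-out is percent inhibition of kinase activity.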

[6] = test system: Tyrosine-protein kinase ABL1 (Homo sapiens), P00519 [T315I]; experiment: Inhibition of ABL1 T315I mutant at 1 uM in presence of 10 uM ATP by Select Screen kinase assay relative to untreated control; how it was run: as §2
[7] = biological target: Tyrosine-protein kinase ABL2 (Homo sapiens) (UniProt P42684); experiment: Inhibition of ABL2 at 1 uM in presence of 10 uM ATP by Select Screen kinase assay relative to untreated control; how it was run: as §2
[8] = biological target: Serine/threonine-protein kinase BRSK1 (Homo sapiens) (UniProt Q8TDC3); experiment: Inhibition of BRSK1 at 1 uM in presence of 10 uM ATP by Select Screen kinase assay relative to untreated control; how it was run: as §2
[9] = biological target: Calcium/calmodulin-dependent protein kinase type 1D (Homo sapiens) (UniProt Q8IU85); experiment: Inhibition of CAMK1D at 1 uM in presence of 10 uM ATP by Select Screen kinase assay relative to untreated control; how it was run: as §2
[10] = biological target: Ribosomal protein S6 kinase alpha-2 (Homo sapiens) (UniProt Q15349); experiment: Inhibition of RPS6KA2 at 1 uM in presence of 10 uM ATP by Select Screen kinase assay relative to untreated control
[11] = biological target: Serine/threonine-protein kinase Sgk2 (Homo sapiens) (UniProt Q9HBY8); experiment: Inhibition of SGK2 at 1 uM in presence of 10 uM ATP by Select Screen kinase assay relative to untreated control; how it was run: as §1
[12] = biological target: SRSF protein kinase 3 (Homo sapiens) (UniProt Q9UPE1); experiment: Inhibition of STK23 at 1 uM in presence of 10 uM ATP by Select Screen kinase assay relative to untreated control; how it was run: as §1
[13] = biological target: Calcium/calmodulin-dependent protein kinase type IV (Homo sapiens) (UniProt Q16566); experiment: Inhibition of CAMK4 at 1 uM in presence of 10 uM ATP by Select Screen kinase assay relative to untreated control; how it was run: as §2
[14] = biological target: Serine/threonine-protein kinase MRCK alpha (Homo sapiens) (UniProt Q5VT25); experiment: Inhibition of CDC42 binding protein alpha at 1 uM in presence of 10 uM ATP by Select Screen kinase assay relative to untreated control; how it was run: as §2
[15] = biological target: Casein kinase I isoform epsilon (Homo sapiens) (UniProt P49674); experiment: Inhibition of CSNK1E at 1 uM in presence of 10 uM ATP by Select Screen kinase assay relative to untreated control
[16] = biological target: Casein kinase II subunit alpha' (Homo sapiens) (UniProt P19784); experiment: Inhibition of CSNK2A2 at 1 uM in presence of 10 uM ATP by Select Screen kinase assay relative to untreated control
How it was run: (§3)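 Part of a 220-kinase panel of purified kinases, each tested with compound at 1 μM. Percent inhibition was measured in the Invitrogen SelectScreen profiling assay.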

[17] = biological target: Ephrin type-B receptor 4 (Homo sapiens) (UniProt P54760); experiment: Inhibition of EPHB4 at 1 uM in presence of 10 uM ATP by Select Screen kinase assay relative to untreated control; how it was run: as §2
[18] = biological target: Receptor-type tyrosine-protein kinase FLT3 (Homo sapiens) (UniProt P36888); experiment: Inhibition of FLT3 at 1 uM in presence of 10 uM ATP by Select Screen kinase assay relative to untreated control
How it was run: (§4)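 Single-concentration profiling at 1 μM against a panel of 220 purified kinases, run as an outsourced SelectScreen kinase profiling service. Activity is expressed as percent inhibition.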

[19] = test system: Receptor-type tyrosine-protein kinase FLT3 (Homo sapiens), P36888 [D835Y]; experiment: Inhibition of FLT3 D835Y mutant at 1 uM in presence of 10 uM ATP by Select Screen kinase assay relative to untreated control; how it was run: as §3
[20] = biological target: Tyrosine-protein kinase ITK/TSK (Homo sapiens) (UniProt Q08881); experiment: Inhibition of ITK at 1 uM in presence of 10 uM ATP by Select Screen kinase assay relative to untreated control
[21] = biological target: Tyrosine-protein kinase JAK3 (Homo sapiens) (UniProt P52333); experiment: Inhibition of JAK3 at 1 uM in presence of 10 uM ATP by Select Screen kinase assay relative to untreated control; how it was run: as §4
[22] = biological target: Mast/stem cell growth factor receptor Kit (Homo sapiens) (UniProt P10721); experiment: Inhibition of KIT at 1 uM in presence of 100 uM ATP by Select Screen kinase assay relative to untreated control; how it was run: as §4
[23] = biological target: Mitogen-activated protein kinase kinase kinase kinase 4 (Homo sapiens) (UniProt O95819); experiment: Inhibition of MAP4K4 at 1 uM in presence of 10 uM ATP by Select Screen kinase assay relative to untreated control
[24] = biological target: Serine/threonine-protein kinase Nek2 (Homo sapiens) (UniProt P51955); experiment: Inhibition of NEK2 at 1 uM in presence of 10 uM ATP by Select Screen kinase assay relative to untreated control
[25] = biological target: Serine/threonine-protein kinase PAK 4 (Homo sapiens) (UniProt O96013); experiment: Inhibition of PAK4 at 1 uM in presence of 10 uM ATP by Select Screen kinase assay relative to untreated control
[26] = biological target: Platelet-derived growth factor receptor beta (Homo sapiens) (UniProt P09619); experiment: Inhibition of PDGFRbeta at 1 uM in presence of 100 uM ATP by Select Screen kinase assay relative to untreated control
[27] = biological target: Protein kinase C alpha type (Homo sapiens) (UniProt P17252); experiment: Inhibition of PRKCA at 1 uM in presence of 10 uM ATP by Select Screen kinase assay relative to untreated control

Serine/threonine-protein kinase Nek2 (Homo sapiens), sequence (P51955 whole entry): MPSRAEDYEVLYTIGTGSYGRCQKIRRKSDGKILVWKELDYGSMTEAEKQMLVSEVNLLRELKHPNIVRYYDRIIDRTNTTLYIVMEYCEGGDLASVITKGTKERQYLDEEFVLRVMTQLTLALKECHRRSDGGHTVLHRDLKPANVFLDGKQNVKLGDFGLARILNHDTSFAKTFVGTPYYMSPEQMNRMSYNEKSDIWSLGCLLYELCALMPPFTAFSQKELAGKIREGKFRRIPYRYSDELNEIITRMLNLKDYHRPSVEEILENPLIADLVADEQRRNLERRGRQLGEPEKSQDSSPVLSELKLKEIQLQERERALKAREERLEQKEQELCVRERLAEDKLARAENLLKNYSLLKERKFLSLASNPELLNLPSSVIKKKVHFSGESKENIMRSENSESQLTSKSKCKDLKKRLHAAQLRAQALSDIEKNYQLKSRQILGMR
Tyrosine-protein kinase JAK3 (Homo sapiens), sequence (P52333 whole entry): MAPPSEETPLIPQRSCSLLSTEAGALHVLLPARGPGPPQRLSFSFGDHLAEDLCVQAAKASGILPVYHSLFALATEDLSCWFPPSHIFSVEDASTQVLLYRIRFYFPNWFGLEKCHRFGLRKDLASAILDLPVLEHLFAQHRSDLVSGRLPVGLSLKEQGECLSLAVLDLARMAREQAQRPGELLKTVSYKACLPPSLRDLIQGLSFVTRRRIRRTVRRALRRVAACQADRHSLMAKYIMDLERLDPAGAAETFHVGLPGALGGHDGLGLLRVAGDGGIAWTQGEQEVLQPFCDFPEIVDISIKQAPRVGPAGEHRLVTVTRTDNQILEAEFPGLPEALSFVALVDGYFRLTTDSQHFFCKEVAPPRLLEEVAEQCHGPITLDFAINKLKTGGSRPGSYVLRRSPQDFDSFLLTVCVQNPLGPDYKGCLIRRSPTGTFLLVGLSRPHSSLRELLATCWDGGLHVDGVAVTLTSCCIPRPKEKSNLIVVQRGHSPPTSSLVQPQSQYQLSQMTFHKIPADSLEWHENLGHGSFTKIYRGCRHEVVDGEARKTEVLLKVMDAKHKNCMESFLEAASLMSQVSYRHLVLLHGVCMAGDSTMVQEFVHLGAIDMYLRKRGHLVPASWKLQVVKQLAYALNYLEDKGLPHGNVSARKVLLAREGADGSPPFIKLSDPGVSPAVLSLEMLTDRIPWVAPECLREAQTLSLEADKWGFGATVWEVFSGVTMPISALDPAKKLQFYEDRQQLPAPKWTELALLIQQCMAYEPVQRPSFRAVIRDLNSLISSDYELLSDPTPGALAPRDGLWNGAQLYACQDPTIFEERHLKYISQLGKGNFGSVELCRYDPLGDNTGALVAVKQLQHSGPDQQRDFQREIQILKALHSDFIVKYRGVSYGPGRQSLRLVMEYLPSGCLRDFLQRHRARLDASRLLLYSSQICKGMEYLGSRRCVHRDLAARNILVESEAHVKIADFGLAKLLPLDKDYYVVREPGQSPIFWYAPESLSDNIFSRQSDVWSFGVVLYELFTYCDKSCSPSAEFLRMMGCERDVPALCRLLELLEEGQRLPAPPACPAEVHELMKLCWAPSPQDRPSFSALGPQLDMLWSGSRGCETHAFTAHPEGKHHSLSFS
Calcium/calmodulin-dependent protein kinase type 1D (Homo sapiens), sequence (Q8IU85 whole entry, looked up): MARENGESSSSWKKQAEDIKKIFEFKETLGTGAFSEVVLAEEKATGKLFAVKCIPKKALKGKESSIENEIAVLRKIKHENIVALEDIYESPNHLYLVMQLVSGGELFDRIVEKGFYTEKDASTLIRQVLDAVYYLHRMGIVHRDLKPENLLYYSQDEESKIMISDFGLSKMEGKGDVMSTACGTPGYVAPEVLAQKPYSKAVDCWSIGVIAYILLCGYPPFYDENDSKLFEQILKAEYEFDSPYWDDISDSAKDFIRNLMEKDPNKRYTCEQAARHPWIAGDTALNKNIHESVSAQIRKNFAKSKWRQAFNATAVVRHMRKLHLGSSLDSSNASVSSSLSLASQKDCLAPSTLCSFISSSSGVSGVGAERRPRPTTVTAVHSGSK
Casein kinase II subunit alpha' (Homo sapiens), sequence (P19784 whole entry, looked up): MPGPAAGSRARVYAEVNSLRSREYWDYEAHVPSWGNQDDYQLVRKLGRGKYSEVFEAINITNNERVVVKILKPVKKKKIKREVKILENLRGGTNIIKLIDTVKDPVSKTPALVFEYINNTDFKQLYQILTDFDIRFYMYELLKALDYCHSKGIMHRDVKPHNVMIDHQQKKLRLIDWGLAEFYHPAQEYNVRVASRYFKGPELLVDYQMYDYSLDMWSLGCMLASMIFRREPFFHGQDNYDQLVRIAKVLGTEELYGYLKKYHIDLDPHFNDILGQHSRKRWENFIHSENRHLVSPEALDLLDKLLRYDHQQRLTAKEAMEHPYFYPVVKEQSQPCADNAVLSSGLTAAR
Mast/stem cell growth factor receptor Kit (Homo sapiens), sequence (P10721 whole entry): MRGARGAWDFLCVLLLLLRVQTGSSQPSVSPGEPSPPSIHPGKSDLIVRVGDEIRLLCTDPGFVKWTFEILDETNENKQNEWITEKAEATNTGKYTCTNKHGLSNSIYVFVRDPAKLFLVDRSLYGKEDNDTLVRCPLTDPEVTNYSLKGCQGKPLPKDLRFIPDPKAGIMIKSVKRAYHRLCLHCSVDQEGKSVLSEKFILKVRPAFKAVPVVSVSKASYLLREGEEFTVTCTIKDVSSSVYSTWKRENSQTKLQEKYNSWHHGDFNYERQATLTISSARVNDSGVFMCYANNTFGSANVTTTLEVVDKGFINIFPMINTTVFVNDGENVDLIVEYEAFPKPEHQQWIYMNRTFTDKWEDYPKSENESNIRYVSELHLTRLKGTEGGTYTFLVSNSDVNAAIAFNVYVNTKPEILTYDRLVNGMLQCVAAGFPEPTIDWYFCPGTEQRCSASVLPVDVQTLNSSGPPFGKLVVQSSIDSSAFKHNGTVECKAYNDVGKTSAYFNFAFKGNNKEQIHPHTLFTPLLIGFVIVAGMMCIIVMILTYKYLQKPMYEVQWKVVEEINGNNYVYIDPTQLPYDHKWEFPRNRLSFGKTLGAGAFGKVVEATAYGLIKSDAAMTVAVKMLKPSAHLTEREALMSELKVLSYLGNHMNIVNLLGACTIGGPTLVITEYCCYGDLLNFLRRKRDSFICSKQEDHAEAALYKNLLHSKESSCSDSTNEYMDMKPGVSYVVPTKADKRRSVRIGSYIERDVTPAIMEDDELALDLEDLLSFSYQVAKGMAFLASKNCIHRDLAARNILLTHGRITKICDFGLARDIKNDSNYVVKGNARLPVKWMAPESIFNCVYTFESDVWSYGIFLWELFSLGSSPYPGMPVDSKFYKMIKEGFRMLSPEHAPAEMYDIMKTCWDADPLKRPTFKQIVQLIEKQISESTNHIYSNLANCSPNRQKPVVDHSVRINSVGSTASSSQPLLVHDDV
Serine/threonine-protein kinase MRCK alpha (Homo sapiens), sequence (Q5VT25 whole entry, canonical isoform): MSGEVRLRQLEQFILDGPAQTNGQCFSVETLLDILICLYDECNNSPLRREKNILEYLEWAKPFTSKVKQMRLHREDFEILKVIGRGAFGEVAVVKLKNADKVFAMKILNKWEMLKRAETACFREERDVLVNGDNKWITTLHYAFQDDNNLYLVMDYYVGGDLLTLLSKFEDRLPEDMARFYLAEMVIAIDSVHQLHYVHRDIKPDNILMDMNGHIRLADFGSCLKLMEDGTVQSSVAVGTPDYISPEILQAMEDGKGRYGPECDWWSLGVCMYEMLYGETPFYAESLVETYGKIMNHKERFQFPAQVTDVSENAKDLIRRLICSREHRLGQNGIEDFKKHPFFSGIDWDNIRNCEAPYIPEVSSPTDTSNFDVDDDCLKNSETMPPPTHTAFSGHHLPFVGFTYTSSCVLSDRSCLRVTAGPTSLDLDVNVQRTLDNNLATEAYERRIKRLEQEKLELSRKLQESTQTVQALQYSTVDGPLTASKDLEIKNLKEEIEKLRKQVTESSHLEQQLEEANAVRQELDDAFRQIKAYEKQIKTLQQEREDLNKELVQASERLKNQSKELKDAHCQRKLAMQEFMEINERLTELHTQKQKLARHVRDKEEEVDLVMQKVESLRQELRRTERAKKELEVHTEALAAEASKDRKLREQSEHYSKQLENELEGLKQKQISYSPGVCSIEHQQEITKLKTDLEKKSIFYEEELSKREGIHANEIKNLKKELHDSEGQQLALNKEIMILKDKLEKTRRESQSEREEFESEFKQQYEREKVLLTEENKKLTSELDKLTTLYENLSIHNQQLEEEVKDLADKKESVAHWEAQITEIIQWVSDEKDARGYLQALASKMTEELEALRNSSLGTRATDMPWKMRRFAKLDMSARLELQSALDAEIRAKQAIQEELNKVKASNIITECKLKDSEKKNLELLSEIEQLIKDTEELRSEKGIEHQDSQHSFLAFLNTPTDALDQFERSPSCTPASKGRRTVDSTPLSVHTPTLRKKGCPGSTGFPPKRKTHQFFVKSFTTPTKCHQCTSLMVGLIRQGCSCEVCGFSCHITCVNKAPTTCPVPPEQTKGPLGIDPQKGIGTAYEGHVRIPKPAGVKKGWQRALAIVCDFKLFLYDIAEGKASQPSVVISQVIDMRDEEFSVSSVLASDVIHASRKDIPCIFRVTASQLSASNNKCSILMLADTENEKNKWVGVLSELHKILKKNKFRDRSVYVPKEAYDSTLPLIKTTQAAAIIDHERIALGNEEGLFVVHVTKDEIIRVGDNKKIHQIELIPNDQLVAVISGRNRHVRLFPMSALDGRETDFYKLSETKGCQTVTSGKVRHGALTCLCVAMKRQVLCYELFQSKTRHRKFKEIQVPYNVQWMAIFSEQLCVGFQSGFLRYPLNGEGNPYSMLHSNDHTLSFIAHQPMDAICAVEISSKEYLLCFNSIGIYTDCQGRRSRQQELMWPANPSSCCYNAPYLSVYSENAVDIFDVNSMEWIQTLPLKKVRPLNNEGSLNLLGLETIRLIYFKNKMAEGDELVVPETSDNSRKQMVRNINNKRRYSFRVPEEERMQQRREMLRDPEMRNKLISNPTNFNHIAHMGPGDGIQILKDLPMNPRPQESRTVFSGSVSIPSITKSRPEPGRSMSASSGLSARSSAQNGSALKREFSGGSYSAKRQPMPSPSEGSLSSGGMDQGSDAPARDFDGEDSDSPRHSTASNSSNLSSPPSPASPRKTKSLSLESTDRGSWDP

| SMILES | inhibition [1] [%] | inhibition [2] [%] | inhibition [3] [%] | inhibition [4] [%] | inhibition [5] [%] | inhibition [6] [%] | inhibition [7] [%] | inhibition [8] [%] | inhibition [9] [%] | inhibition [10] [%] | inhibition [11] [%] | inhibition [12] [%] | inhibition [13] [%] | inhibition [14] [%] | inhibition [15] [%] | inhibition [16] [%] | inhibition [17] [%] | inhibition [18] [%] | inhibition [19] [%] | inhibition [20] [%] | other results |
| --- | --- | --- | --- | --- | --- | --- | --- | --- | --- | --- | --- | --- | --- | --- | --- | --- | --- | --- | --- | --- | --- |
| COc1ccccc1N1CCN(c2ncnc3[nH]nc(Br)c23)CC1 | 8 | 92 | 66 | 48 | 5 | 8 | 4 | 29 | 24 | 55 | 10 | 3 | 0 | -3 | 23 | 27 | 11 | 60 | 71 | 16 | inhibition [21]: -1%; inhibition [22]: -7%; inhibition [23]: 73%; inhibition [24]: 21%; inhibition [25]: 9%; inhibition [26]: 2%; inhibition [27]: 21% |
| Cc1n[nH]c2ccc(-c3cncc(OC[C@@H](N)Cc4c[nH]c5ccccc45)c3)cc12 | – | – | – | – | – | – | – | – | – | – | – | – | – | – | 42 | – | – | – | – | – | – |
| O=C(NCCCNc1nc(Nc2cccc(NC(=O)N3CCCC3)c2)ncc1I)c1cccs1 | 7 | 29 | 93 | 91 | 26 | 40 | 37 | 75 | 14 | 63 | 25 | 6 | 8 | 19 | – | 26 | 8 | 95 | 100 | 56 | inhibition [21]: 89%; inhibition [22]: 13%; inhibition [23]: 39%; inhibition [24]: 33%; inhibition [25]: 42%; inhibition [26]: 84%; inhibition [27]: 61% |
